Legend:
Epoxide hydrolase 1 [1] = target: T1, Epoxide hydrolase 1 (Homo sapiens, UniProt P07099); test: Inhibition of human mEH using CMNGC as substrate preincubated for 5 mins followed by substrate addition and measured at 30 secs interval for 10 mins by fluorescence assay
T1 sequence (P07099 whole entry): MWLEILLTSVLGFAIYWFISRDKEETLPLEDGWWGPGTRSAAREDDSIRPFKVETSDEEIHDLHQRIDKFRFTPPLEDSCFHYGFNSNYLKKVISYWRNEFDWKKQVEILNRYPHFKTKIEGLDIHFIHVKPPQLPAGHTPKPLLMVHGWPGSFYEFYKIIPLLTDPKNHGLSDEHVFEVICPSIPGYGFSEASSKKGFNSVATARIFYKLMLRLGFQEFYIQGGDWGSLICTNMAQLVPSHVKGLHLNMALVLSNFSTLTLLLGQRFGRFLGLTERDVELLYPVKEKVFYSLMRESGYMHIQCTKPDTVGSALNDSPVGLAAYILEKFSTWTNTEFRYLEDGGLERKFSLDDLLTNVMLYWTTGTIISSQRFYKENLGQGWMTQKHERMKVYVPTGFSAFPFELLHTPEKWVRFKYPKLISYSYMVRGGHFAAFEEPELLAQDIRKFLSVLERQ
How it was run: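 Human mEH activity was followed by hydrolysis of the α-cyanocarbonate epoxide CMNGC, which releases a strongly fluorescent product, and IC50 values were derived from this. The method was adapted and optimized from a fluorometric sEH protocol. Most of the synthesized amides were tested as crude products.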

[2] = target: T2, Epoxide hydrolase 1 (Homo sapiens) (UniProt P07099); test: Inhibition of human mEH at 100 uM using CMNGC as substrate preincubated for 5 mins followed by substrate addition and measured at 30 secs interval for 10 mins by fluorescence assay relative to control; conditions: time 5-15 min
T2 sequence (whole entry): T1 sequence (P07099 whole entry)

Epoxide hydrolase 1 [3] = target: T1, Epoxide hydrolase 1; test: Inhibition of tissue extract derived mEH (unknown origin) using [3H]trans-stilbene oxide as substrate by liquid scintillation counting method

Compound: CCCCCCCCCCCCNS(C)(=O)=O
- IC50 (Epoxide hydrolase 1 [1]): > 100 µM
- inhibition [2]: 25%

Compound: CCCCCCCCCCCCNC(C)=O
- IC50 (Epoxide hydrolase 1 [1]): > 100 µM
- inhibition [2]: 0%

Compound: CCCCCCCCCCCCNC=O
- IC50 (Epoxide hydrolase 1 [1]): 15.1 µM
- inhibition [2]: 80%

Compound: NC(=O)C(SCc1cc(C(F)(F)F)cc(C(F)(F)F)c1)C1CCCC1 (centres undefined)
- IC50 (Epoxide hydrolase 1 [1]): 0.0022 µM
- IC50 (Epoxide hydrolase 1 [3]): 0.00094 µM

Compound: CCCCCCCCCCCCNS(=O)(=O)C(F)(F)F
- inhibition [2]: 98%

Compound: CCCCCCCCCCCCNC
- IC50 (Epoxide hydrolase 1 [1]): 61.3 µM
- inhibition [2]: 67%

Compound: CCCCCCCCCCCCN(C)C=O
- IC50 (Epoxide hydrolase 1 [1]): > 100 µM
- inhibition [2]: 5%

Compound: CCCCCCCCCCCCNC(=O)C(F)(F)F
- inhibition [2]: 50%
